Assay results taken from ChEMBL document CHEMBL1142927, “Novel 3-iodo-8-ethoxypyrazolo[5,1-c][1,2,4]benzotriazine 5-oxide as promising lead for design of alpha5-inverse agonist useful tools for therapy of mnemonic damage” (Bioorg Med Chem, 2007).
pKi: −log10 of the molar value. Active and inactive are the calls of the source. The rule behind the calls is not given here.

Columns and labels:
[1] = Displacement of [3H]flumazenil from bovine brain cortex GABAA/Bz receptor; parameters: species or system Bos taurus
In short: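 Bovine cerebral cortex membranes in 50 mM Tris-citrate pH 7.4, [3H]Ro 15-1788 (70.8 Ci/mmol) as radioligand. […] At least six concentrations used, curve-fitted, Ki by Cheng–Prusoff; means ± SEM of five determinations in triplicate.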

[2] = biological target: GABA-A receptor; alpha-1/beta-2/gamma-2 (Rattus norvegicus, UniProt P18508+P62813+P63138); test: Displacement of [3H]Ro15-1788 from rat recombinant GABA alpha-1-beta-2-gamma-2 receptor expressed in HEK293 cells; assay type: cell-based
Chain of GABA-A receptor; alpha-1/beta-2/gamma-2 (P18508 whole entry): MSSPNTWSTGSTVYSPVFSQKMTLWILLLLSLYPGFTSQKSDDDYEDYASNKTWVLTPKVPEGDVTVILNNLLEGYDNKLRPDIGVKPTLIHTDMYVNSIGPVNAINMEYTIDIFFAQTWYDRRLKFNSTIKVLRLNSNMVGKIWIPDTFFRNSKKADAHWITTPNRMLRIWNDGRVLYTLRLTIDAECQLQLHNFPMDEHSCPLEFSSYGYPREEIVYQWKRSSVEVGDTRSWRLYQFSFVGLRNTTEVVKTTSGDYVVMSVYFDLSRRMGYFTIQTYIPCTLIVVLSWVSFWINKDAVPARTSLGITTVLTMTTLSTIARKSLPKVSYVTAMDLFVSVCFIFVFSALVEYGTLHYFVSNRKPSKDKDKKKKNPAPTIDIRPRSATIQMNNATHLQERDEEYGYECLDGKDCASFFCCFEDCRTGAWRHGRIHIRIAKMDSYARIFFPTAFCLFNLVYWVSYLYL
Chain of GABA-A receptor; alpha-1/beta-2/gamma-2 (P62813 whole entry): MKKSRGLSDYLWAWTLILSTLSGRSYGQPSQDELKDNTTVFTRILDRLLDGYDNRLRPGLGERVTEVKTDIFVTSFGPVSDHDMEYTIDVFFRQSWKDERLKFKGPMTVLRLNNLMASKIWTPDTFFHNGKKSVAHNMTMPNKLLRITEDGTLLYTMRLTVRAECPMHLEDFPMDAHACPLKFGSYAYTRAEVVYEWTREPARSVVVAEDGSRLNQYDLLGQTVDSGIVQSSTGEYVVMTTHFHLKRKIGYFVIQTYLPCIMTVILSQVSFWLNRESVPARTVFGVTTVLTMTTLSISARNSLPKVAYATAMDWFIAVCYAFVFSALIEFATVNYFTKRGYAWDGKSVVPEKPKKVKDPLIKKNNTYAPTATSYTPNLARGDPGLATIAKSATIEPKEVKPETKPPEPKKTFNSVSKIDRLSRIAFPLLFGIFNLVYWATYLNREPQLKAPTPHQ
Chain of GABA-A receptor; alpha-1/beta-2/gamma-2 (P63138 whole entry): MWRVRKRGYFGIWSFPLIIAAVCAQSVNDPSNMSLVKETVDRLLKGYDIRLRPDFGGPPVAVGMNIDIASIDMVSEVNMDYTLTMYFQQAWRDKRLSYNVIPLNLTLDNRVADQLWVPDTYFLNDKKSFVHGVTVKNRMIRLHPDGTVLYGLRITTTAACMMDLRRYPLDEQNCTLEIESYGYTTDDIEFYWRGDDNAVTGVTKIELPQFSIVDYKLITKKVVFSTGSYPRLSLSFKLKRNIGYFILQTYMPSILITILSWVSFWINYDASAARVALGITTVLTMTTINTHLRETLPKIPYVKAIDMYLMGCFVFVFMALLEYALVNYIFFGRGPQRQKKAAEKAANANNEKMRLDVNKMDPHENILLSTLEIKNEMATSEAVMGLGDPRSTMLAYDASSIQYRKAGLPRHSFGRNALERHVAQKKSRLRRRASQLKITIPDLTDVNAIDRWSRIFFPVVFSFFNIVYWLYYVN
In short: (§1)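 Crude membranes from clonal mammalian cells expressing recombinant subtypes, grown in MEM/EBSS with 10% FCS at 37 °C, 5% CO2. Membranes resuspended in 10 mM potassium phosphate pH 7.4 with 100 mM KCl. Ki from three independent experiments run in triplicate, means ± SEM.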

[3] = biological target: GABA A receptor alpha-3/beta-2/gamma-2 (Rattus norvegicus, UniProt P18508+P20236+P63138); test: Displacement of [3H]Ro15-1788 from rat recombinant GABA alpha-3-beta-2-gamma-2 receptor expressed in HEK293 cells; assay type: cell-based; in short: as §1
Chain of GABA A receptor alpha-3/beta-2/gamma-2 (P18508 whole entry): as the sequence (P18508 whole entry) above
Chain of GABA A receptor alpha-3/beta-2/gamma-2 (P20236 whole entry): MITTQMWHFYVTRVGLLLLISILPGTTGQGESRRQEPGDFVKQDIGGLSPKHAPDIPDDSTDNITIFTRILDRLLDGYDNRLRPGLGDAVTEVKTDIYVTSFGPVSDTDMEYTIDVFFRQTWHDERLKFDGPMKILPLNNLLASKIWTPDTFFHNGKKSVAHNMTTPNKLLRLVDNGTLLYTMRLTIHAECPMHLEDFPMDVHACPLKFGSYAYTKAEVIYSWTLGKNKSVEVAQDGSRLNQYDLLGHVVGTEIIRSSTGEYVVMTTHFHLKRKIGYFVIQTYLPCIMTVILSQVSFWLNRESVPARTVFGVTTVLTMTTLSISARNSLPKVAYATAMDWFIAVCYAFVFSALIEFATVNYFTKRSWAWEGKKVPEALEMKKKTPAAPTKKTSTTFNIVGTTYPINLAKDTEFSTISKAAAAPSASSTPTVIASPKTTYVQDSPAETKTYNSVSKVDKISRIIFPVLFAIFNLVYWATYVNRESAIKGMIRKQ
Chain of GABA A receptor alpha-3/beta-2/gamma-2 (P63138 whole entry): as the sequence (P63138 whole entry) above

Mus musculus [4] = test: Effect on motor coordination in CD1 Albino mouse assessed as number of falls in 30 secs at 3 mg/kg, po […] by rotarod test relative to control; assay type: functional
Mus musculus [5] = test: Effect on motor coordination in CD1 Albino mouse assessed as number of falls in 30 secs at 10 mg/kg, po […] by rotarod test relative to control; assay type: functional
Mus musculus [6] = test: Effect on motor coordination in CD1 Albino mouse assessed as number of falls in 30 secs at 30 mg/kg, po […] by rotarod test relative to control; assay type: functional
Mus musculus [7] = test: Anticonvulsant activity against pentylenetetrazole-induced seizure in CD1 Albino mouse at 3 mg/kg, po; assay type: functional
In short: (§2)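 Male CD-1 mice (22–24 g) dosed po in 1% carboxymethylcellulose (10 ml/kg); PTZ 90 mg/kg sc given 30 min later. Occurrence of clonic generalized convulsions noted over 30 min and expressed as percent of animals protected; latency (s) also recorded. Means ± SEM; ANOVA with Scheffe post-hoc test, Student's two-tailed t-test for pairs of means.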

Mus musculus [8] = test: Anticonvulsant activity against pentylenetetrazole-induced seizure in CD1 Albino mouse at 10 mg/kg, po; assay type: functional; in short: as §2
Mus musculus [9] = test: Anticonvulsant activity against pentylenetetrazole-induced seizure in CD1 Albino mouse at 30 mg/kg, po; assay type: functional; in short: as §2
Mus musculus [10] = organism: Mus musculus; test: Anxiogenic-like effect in CD1 Albino mouse assessed as decrease in time spent in light compartment in light-dark box test; assay type: functional, organism-based
In short: (§3)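 Light/dark box test in male CD-1 mice dosed 30 min beforehand in 1% CMC vehicle. Number of transfers between compartments and time spent in the illuminated side counted over 5 min. Statistics by ANOVA with Fischer's test versus controls.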

Mus musculus [11] = test: Anxiogenic-like effect in CD1 Albino mouse assessed as decrease in number of transfers from one compartment to another at 10 mg/kg in light-dark box test; assay type: functional, organism-based; parameters: dose 10 mg/kg; in short: as §3
Mus musculus [12] = test: Effect on learning and memory performance in CD1 Albino mouse assessed as cognition enhancement at 3 mg/kg, po; assay type: functional, organism-based; parameters: dose 3 mg/kg
In short: (§4)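 Passive avoidance test in male CD-1 mice dosed po 30 min before training, with retention tested 24 h later. Read-out was the difference in latency (s) to enter the dark compartment between training and retention. Means ± SEM of 9–10 mice; ANOVA with Fischer's test.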

Mus musculus [13] = test: Effect on learning and memory performance in CD1 Albino mouse assessed as cognition enhancement at 10 mg/kg, po; assay type: functional, organism-based; parameters: dose 10 mg/kg; in short: as §4
Mus musculus [14] = test: Decrease in ethanol-induced sleeping time in CD1 Albino mouse at 3 mg/kg, po relative to control; assay type: functional, organism-based; parameters: dose 3 mg/kg
In short: (§5)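 Male CD-1 mice given drug po in 1% CMC, then ethanol 4 g/kg ip 30 min later. Sleep time taken as duration of loss of righting reflex, capped at 210 min. Means ± SEM of 5–16 mice; ANOVA with Fischer's test versus controls.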

Mus musculus [15] = test: Decrease in ethanol-induced sleeping time in CD1 Albino mouse at 10 mg/kg, po relative to control; assay type: functional, organism-based; parameters: dose 10 mg/kg; in short: as §5
[16] = biological target: GABA-A receptor alpha-5/beta-2/gamma-2 (Rattus norvegicus); test: Displacement of [3H]Ro-151788 from rat recombinant GABA alpha-5-beta-2-gamma-2 receptor expressed in HEK293 cells
Mus musculus [17] = test: Anticonvulsant activity against pentylenetetrazole-induced seizure in CD1 Albino mouse assessed as latency at 3 mg/kg, po; assay type: functional; in short: as §2

Compound: CCOc1ccc2c(c1)n1ncc(I)c1n[n+]2[O-]
- pKi [1]: 8.32
- pKi [2]: 8.39
- pKi [3]: 7.47
- Activity (Mus musculus [4]): 0.2
- Activity (Mus musculus [5]): 0.2
- Activity (Mus musculus [6]): 0.2
- Activity (Mus musculus [7]): 10%
- Activity (Mus musculus [8]): 0%
- Activity (Mus musculus [9]): 0%
- Activity (Mus musculus [10]): Active
- Activity (Mus musculus [11]): Active
- Activity (Mus musculus [12]): Active
- Activity (Mus musculus [13]): Active
- Activity (Mus musculus [14]): Active
- Activity (Mus musculus [15]): Active
- pKi [16]: 7.00

Compound: CCCCOc1ccc2c(c1)n1ncc(I)c1n[n+]2[O-]
- pKi [1]: 8.27

Compound: [O-][n+]1nc2c(Br)cnn2c2cc(Br)ccc21
- pKi [1]: 7.14

Compound: CCOc1ccc2nnc3c(I)cnn3c2c1
- pKi [1]: 7.74
- pKi [2]: 7.86
- pKi [3]: 6.88
- Activity (Mus musculus [4]): 0.3
- Activity (Mus musculus [5]): 0.7
- Activity (Mus musculus [17]): 237.7 s
- Activity (Mus musculus [7]): 0%
- Activity (Mus musculus [8]): 0%
- Activity (Mus musculus [9]): 0%
- pKi [16]: 7.02

Compound: [O-][n+]1nc2c(Cl)cnn2c2cc(I)ccc21
- pKi [1]: 6.69

Compound: CCCOc1ccc2c(c1)n1ncc(I)c1n[n+]2[O-]
- pKi [1]: 7.92

Compound: CCOc1ccc2c(c1)n1ncc(Cl)c1n[n+]2[O-]
- pKi [1]: 6.80

Compound: [O-][n+]1nc2c(I)cnn2c2cc(Br)ccc21
- pKi [1]: 7.85

Compound: CN(C)CCOc1ccc2c(c1)n1ncc(I)c1n[n+]2[O-]
- pKi [1]: 6.63

Compound: [O-][n+]1nc2c(Cl)cnn2c2cc(Cl)ccc21
- pKi [1]: 6.43

Compound: [O-][n+]1nc2c(I)cnn2c2cc(O)ccc21
- pKi [1]: 5.77

Compound: CC(C)Oc1ccc2c(c1)n1ncc(I)c1n[n+]2[O-]
- pKi [1]: 7.38

Compound: CCCCCOc1ccc2c(c1)n1ncc(I)c1n[n+]2[O-]
- pKi [1]: 8.19

Compound: CCOc1ccc2n[n+]([O-])c3c(I)cnn3c2c1
- pKi [1]: 8.77
- pKi [2]: 8.59
- pKi [3]: 7.91
- Activity (Mus musculus [5]): 0.4
- Activity (Mus musculus [6]): 0.6
- Activity (Mus musculus [17]): 293.4 s
- Activity (Mus musculus [7]): 0%
- Activity (Mus musculus [8]): 12.5%
- Activity (Mus musculus [10]): Active
- Activity (Mus musculus [12]): Active
- Activity (Mus musculus [13]): Active
- pKi [16]: 7.15

Compound: CCOc1ccc2c(c1)n1ncc(Br)c1n[n+]2[O-]
- pKi [1]: 7.43

Compound: Cc1ccc2c(c1)n1ncc(Cl)c1n[n+]2[O-]
- pKi [1]: 6.71

Compound: [O-][n+]1nc2c(I)cnn2c2cc(I)ccc21
- pKi [1]: 7.85

Compound: COCCOc1ccc2c(c1)n1ncc(I)c1n[n+]2[O-]
- pKi [1]: 7.43

Compound: CCOc1ccc2n[n+]([O-])c3c(Br)cnn3c2c1
- pKi [1]: 7.81

Compound: [O-][n+]1nc2c(I)cnn2c2cc(OCC3CC3)ccc21
- pKi [1]: 8.12

Compound: CSc1ccc2c(c1)n1ncc(I)c1n[n+]2[O-]
- pKi [1]: 7.80

Compound: [O-][n+]1nc2c(I)cnn2c2cc(OCCCl)ccc21
- pKi [1]: 7.21

Compound: CN1C(=O)CN=C(c2ccccc2)c2cc(Cl)ccc21 [DIAZEPAM]
- pKi [1]: 8.00
- Activity (Mus musculus [4]): 1.2
- Activity (Mus musculus [7]): 100%

Compound: C#CCOc1ccc2c(c1)n1ncc(I)c1n[n+]2[O-]
- pKi [1]: 9.10

Compound: [O-][n+]1nc2c(Br)cnn2c2cc(Cl)ccc21
- pKi [1]: 6.92

Compound: [O-][n+]1nc2c(Cl)cnn2c2cc(Br)ccc21
- pKi [1]: 6.48

Compound: [O-][n+]1nc2c(Br)cnn2c2cc(I)ccc21
- pKi [1]: 7.09

Compound: Cc1ccc2c(c1)n1ncc(I)c1n[n+]2[O-]
- pKi [1]: 7.92

Compound: Clc1ccc2nnc3c(I)cnn3c2c1
- pKi [1]: 7.64

Compound: Cc1ccc2c(c1)n1ncc(Br)c1n[n+]2[O-]
- pKi [1]: 7.27

Compound: COc1ccc2c(c1)n1ncc(I)c1n[n+]2[O-]
- pKi [1]: 7.87
